Assay results reported in ChEMBL document CHEMBL5724801, “EUbOPEN Chemogenomics Library - Multiplex” (2024).
Where “and” joins values, the source holds several entries; their conditions need not be identical. Equal values may be shown once.

System: U2OS
Test: Multiplex assay against U2OS
Type: toxicity, cell-based
Settings: human
How it was run: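 Values for tubulin, mitochondrial-mass and membrane-permeability phenotypes are per cents of cells with healthy nuclei. These cells were identified by CellPathfinder machine-learning gating of live cells that had been stained at seeding with Hoechst33342, BioTracker Green Microtubule Cytoskeleton Dye, MitoTracker Red and Annexin V Alexa Fluor 680 and imaged on a CQ1 microscope at 37°C and 5% CO2 after compound addition. The gating first set Hoechst high-intensity objects apart from normal cells, then split normal cells into healthy, pyknosed or fragmented nuclei, and pyknosed cells into mitotic or apoptotic.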

[1] = 12 h, 1 µM, compound concentration 1 uM
[2] = 12 h, 10 µM, compound concentration 10 uM
[3] = 24 h, 1 µM, compound concentration 1 uM
[4] = 24 h, 10 µM, compound concentration 10 uM
[5] = 48 h, 1 µM, compound concentration 1 uM
[6] = 48 h, 10 µM, compound concentration 10 uM

For `O=C(O)c1cc2ccccc2c(Cc2c(O)c(C(=O)O)cc3ccccc23)c1O` [PAMOIC ACID], the “Population Apoptotic (%)” value [1] was 85% and 50%, the “Population Fragmented Nuclei (%)” value [1] was 23% and 15% and the “Population Healthy Nuclei (%)” value [1] was 68% and 73%. For the same molecule, the “Population Hoechst High Intensity Objects (%)” value [1] was 1% and 0%, the “Population Membrane Permeable-Phenotype (%)” value [1] was 2% and 12% and the “Population Mitochondria Different-Phenotype (%)” value [1] was 0% and 6%. The “Population Normal (%)” value [1] was 98% and 100%, the “Population Pyknosed Nuclei (%)” value [1] was 8% and 11% and the “Population Tubulin-Different-Phenotype (%)” value [1] was 0% and 13%. The “Total Cell Count” value [1] was 246 and 109, the “Population Apoptotic (%)” value [2] was 75% and 87% and the “Population Fragmented Nuclei (%)” value [2] was 19%. The “Population Healthy Nuclei (%)” value [2] was 75%, the “Population Hoechst High Intensity Objects (%)” value [2] was 2% and 0% and the “Population Membrane Permeable-Phenotype (%)” value [2] was 6% and 5%. For the same molecule, the “Population Mitochondria Different-Phenotype (%)” value [2] was 1% and 3%, the “Population Mitotic Cells (%)” value [2] was 25% and 12% and the “Population Normal (%)” value [2] was 97% and 100%. The “Population Pyknosed Nuclei (%)” value [2] was 4% and 5%, the “Population Tubulin-Different-Phenotype (%)” value [2] was 4% and 2% and the “Total Cell Count” value [2] was 259 and 140. The “Population Apoptotic (%)” value [3] was 92% and 76%, the “Population Fragmented Nuclei (%)” value [3] was 18% and 20% and the “Population Healthy Nuclei (%)” value [3] was 72% and 70%. For the same molecule, the “Population Hoechst High Intensity Objects (%)” value [3] was 1% and 0%, the “Population Membrane Permeable-Phenotype (%)” value [3] was 2% and 11% and the “Population Mitochondria Different-Phenotype (%)” value [3] was 0% and 2%. The “Population Mitotic Cells (%)” value [3] was 8% and 23%, the “Population Normal (%)” value [3] was 98% and 99% and the “Population Pyknosed Nuclei (%)” value [3] was 8% and 9%. The “Population Tubulin-Different-Phenotype (%)” value [3] was 1% and 7%, the “Total Cell Count” value [3] was 288 and 139 and the “Population Apoptotic (%)” value [4] was 82% and 90%. For the same molecule, the “Population Fragmented Nuclei (%)” value [4] was 17% and 13%, the “Population Healthy Nuclei (%)” value [4] was 76% and 79% and the “Population Hoechst High Intensity Objects (%)” value [4] was 3% and 1%. For the same molecule, the “Population Membrane Permeable-Phenotype (%)” value [4] was 5% and 7%, the “Population Mitochondria Different-Phenotype (%)” value [4] was 2% and 3% and the “Population Mitotic Cells (%)” value [4] was 17% and 9%. For the same molecule, the “Population Normal (%)” value [4] was 96% and 98%, the “Population Pyknosed Nuclei (%)” value [4] was 5% and 6% and the “Population Tubulin-Different-Phenotype (%)” value [4] was 3% and 7%. For the same molecule, the “Total Cell Count” value [4] was 314 and 163, the “Population Apoptotic (%)” value [5] was 83% and 90% and the “Population Fragmented Nuclei (%)” value [5] was 16% and 11%. The “Population Healthy Nuclei (%)” value [5] was 74% and 76%, the “Population Hoechst High Intensity Objects (%)” value [5] was 1% and 2% and the “Population Membrane Permeable-Phenotype (%)” value [5] was 2% and 9%. For the same molecule, the “Population Mitochondria Different-Phenotype (%)” value [5] was 1% and 3%, the “Population Mitotic Cells (%)” value [5] was 16% and 10% and the “Population Normal (%)” value [5] was 98% and 97%. For the same molecule, the “Population Pyknosed Nuclei (%)” value [5] was 9% and 11%, the “Population Tubulin-Different-Phenotype (%)” value [5] was 2% and 5% and the “Total Cell Count” value [5] was 469 and 177. For the same molecule, the “Population Apoptotic (%)” value [6] was 96% and 89%, the “Population Fragmented Nuclei (%)” value [6] was 15% and 20% and the “Population Healthy Nuclei (%)” value [6] was 77% and 66%. The “Population Hoechst High Intensity Objects (%)” value [6] was 3% and 0%, the “Population Membrane Permeable-Phenotype (%)” value [6] was 5% and 6% and the “Population Mitochondria Different-Phenotype (%)” value [6] was 1% and 2%. For the same molecule, the “Population Mitotic Cells (%)” value [6] was 3% and 10%, the “Population Normal (%)” value [6] was 96% and 99% and the “Population Pyknosed Nuclei (%)” value [6] was 6% and 13%. For the same molecule, the “Population Tubulin-Different-Phenotype (%)” value [6] was 4% and 2% and the “Total Cell Count” value [6] was 455 and 218.
With `COCCCN1CCC(NC(=O)c2cc(Cl)c(N)c3c2OCC3)CC1` [PRUCALOPRIDE] the “Population Apoptotic (%)” value [1] was 84% and 87%, the “Population Fragmented Nuclei (%)” value [1] was 30% and 21% and the “Population Healthy Nuclei (%)” value [1] was 63% and 71%. The “Population Hoechst High Intensity Objects (%)” value [1] was 1% and 0%, the “Population Membrane Permeable-Phenotype (%)” value [1] was 7% and 12% and the “Population Mitochondria Different-Phenotype (%)” value [1] was 3% and 7%. The “Population Mitotic Cells (%)” value [1] was 15% and 12%, the “Population Normal (%)” value [1] was 98% and 99% and the “Population Pyknosed Nuclei (%)” value [1] was 6% and 7%. The “Population Tubulin-Different-Phenotype (%)” value [1] was 4% and 8%, the “Total Cell Count” value [1] was 207 and 110 and the “Population Apoptotic (%)” value [2] was 68% and 47%. For the same molecule, the “Population Fragmented Nuclei (%)” value [2] was 22% and 13%, the “Population Healthy Nuclei (%)” value [2] was 63% and 73% and the “Population Hoechst High Intensity Objects (%)” value [2] was 3% and 2%. The “Population Membrane Permeable-Phenotype (%)” value [2] was 4% and 1%, the “Population Mitochondria Different-Phenotype (%)” value [2] was 0% and 1% and the “Population Mitotic Cells (%)” value [2] was 31% and 52%. The “Population Normal (%)” value [2] was 96% and 97%, the “Population Pyknosed Nuclei (%)” value [2] was 13% and 12% and the “Population Tubulin-Different-Phenotype (%)” value [2] was 2% and 1%. For the same molecule, the “Total Cell Count” value [2] was 238 and 140, the “Population Apoptotic (%)” value [3] was 80% and the “Population Fragmented Nuclei (%)” value [3] was 26% and 23%. The “Population Healthy Nuclei (%)” value [3] was 65% and 69%, the “Population Hoechst High Intensity Objects (%)” value [3] was 2% and 1% and the “Population Membrane Permeable-Phenotype (%)” value [3] was 5% and 8%. For the same molecule, the “Population Mitochondria Different-Phenotype (%)” value [3] was 3% and 4%, the “Population Mitotic Cells (%)” value [3] was 20% and the “Population Normal (%)” value [3] was 97% and 98%. The “Population Pyknosed Nuclei (%)” value [3] was 8% and 7%, the “Population Tubulin-Different-Phenotype (%)” value [3] was 5% and 7% and the “Total Cell Count” value [3] was 247 and 132. The “Population Apoptotic (%)” value [4] was 87% and 77%, the “Population Fragmented Nuclei (%)” value [4] was 23% and 12% and the “Population Healthy Nuclei (%)” value [4] was 64% and 76%. For the same molecule, the “Population Hoechst High Intensity Objects (%)” value [4] was 4% and 1%, the “Population Membrane Permeable-Phenotype (%)” value [4] was 5% and 3% and the “Population Mitochondria Different-Phenotype (%)” value [4] was 2%. For the same molecule, the “Population Mitotic Cells (%)” value [4] was 12% and 22%, the “Population Normal (%)” value [4] was 95% and 98% and the “Population Pyknosed Nuclei (%)” value [4] was 12% and 11%. For the same molecule, the “Population Tubulin-Different-Phenotype (%)” value [4] was 4% and 3%, the “Total Cell Count” value [4] was 280 and 161 and the “Population Apoptotic (%)” value [5] was 85% and 86%. For the same molecule, the “Population Fragmented Nuclei (%)” value [5] was 20%, the “Population Healthy Nuclei (%)” value [5] was 73% and 67% and the “Population Hoechst High Intensity Objects (%)” value [5] was 3% and 2%. The “Population Membrane Permeable-Phenotype (%)” value [5] was 3% and 11%, the “Population Mitochondria Different-Phenotype (%)” value [5] was 1% and 6% and the “Population Mitotic Cells (%)” value [5] was 14% and 13%. For the same molecule, the “Population Normal (%)” value [5] was 96% and 97%, the “Population Pyknosed Nuclei (%)” value [5] was 6% and 11% and the “Population Tubulin-Different-Phenotype (%)” value [5] was 3% and 9%. The “Total Cell Count” value [5] was 352 and 199, the “Population Apoptotic (%)” value [6] was 88% and 90% and the “Population Fragmented Nuclei (%)” value [6] was 17% and 11%. For the same molecule, the “Population Healthy Nuclei (%)” value [6] was 69% and 79%, the “Population Hoechst High Intensity Objects (%)” value [6] was 1% and the “Population Membrane Permeable-Phenotype (%)” value [6] was 5% and 3%. The “Population Mitochondria Different-Phenotype (%)” value [6] was 2% and 3%, the “Population Mitotic Cells (%)” value [6] was 11% and 9% and the “Population Normal (%)” value [6] was 98%. The “Population Pyknosed Nuclei (%)” value [6] was 12% and 9%, the “Population Tubulin-Different-Phenotype (%)” value [6] was 2% and 1% and the “Total Cell Count” value [6] was 347 and 245.
